Values after ≈ are worked out from the molar mass of the structure shown. Active and inactive are the calls of the source.
Legend:
[1] = Oral bioavailability in Sprague-Dawley rat at 3 mg/kg by HPLC-MS method; format: ADME, organism-based; conditions: in vivo
Procedure, shortened: (§1)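 Male rats (330−380 g, 9−10 weeks), jugular vein cannula implanted 1 day before, fasted. 3 mg/kg given iv or orally (n = 3) in DMA/PEG400 30/70 v/v. Blood (150 μL) drawn at 0, 2, 5 (iv only), 15, 30 min and 1, 2, 4, 6, 8, 12, 24 h; plasma analysed by HPLC-MS; noncompartmental analysis.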

[2] = AUC (0 to infinity) in Sprague-Dawley rat at 3 mg/kg, po by HPLC-MS method; format: ADME, organism-based; set-up: dose 3 mg/kg, route oral, time infinity; conditions: plasma
Procedure, shortened: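 Male rats (330−380 g, 9−10 weeks old), jugular vein cannulated 1 day before dosing, fasted; 3 mg/kg iv or oral in DMA/PEG400 (30/70, v/v), n = 3. Blood (150 μL) drawn at 0, 2, 5 (iv only), 15, 30 min and 1, 2, 4, 6, 8, 12, 24 h, kept on ice; plasma analysed by HPLC-MS; noncompartmental analysis.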

[3] = Tmax in Sprague-Dawley rat at 3 mg/kg, po by HPLC-MS method; format: ADME, organism-based; set-up: dose 3 mg/kg, route oral; conditions: in vivo; procedure, shortened: as §1
[4] = Volume of distribution at steady state in Sprague-Dawley rat at 3 mg/kg, iv by HPLC-MS method; format: ADME, organism-based; set-up: dose 3 mg/kg, route intravenous; conditions: in vivo, read-out: Vdss; procedure, shortened: as §1
[5] = Apparent elimination half life in Sprague-Dawley rat at 3 mg/kg, iv by HPLC-MS method; format: ADME, organism-based; set-up: dose 3 mg/kg, route intravenous; conditions: in vivo, read-out: betat1/2(app) (converted); procedure, shortened: as §1
[6] = Solubility in DMA; format: physicochemical
[7] = Solubility in DMSO; format: physicochemical
Procedure, shortened: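 Compound dissolved in DMSO with sonication; maximal volume before precipitation measured and used to calculate saturation solubility.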

Murine hepatitis virus = experiment: Antiviral activity against Murine hepatitis virus JHM infected in mouse DBT cells assessed as reduction in virus-induced cytopathic effect at 0.05 to 0.5 uM pre-treated 1 hr before virus infection and measured 24 hrs post infection by phase contrast microscopy; format: functional, organism-based
Procedure, shortened: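 DBT cells (2.8 × 10⁵/well) seeded the day before infection in DMEM with 2% FBS. Compound added 1 h before MHV-JHM at MOI 0.005 (virus grown in BNL CL.2 cells). Cytopathic effect viewed by phase contrast and N protein by immunofluorescence at 24 hpi.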

[8] = system: Transmissible gastroenteritis virus; experiment: Antiviral activity against Transmissible gastroenteritis virus infected in ST cells assessed as reduction in N-protein expression pre-treated before virus infection measured 16 hrs post virus infection by Western blotting; format: functional, organism-based
Procedure, shortened: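 ST cells pretreated with compound, then infected with TGEV. Western blot for nucleocapsid (N) protein, caspase 3 (cleavage of procaspase 3) and GAPDH at 16 hpi. Representative of at least three independent experiments.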

RAW264.7 [9] = experiment: Reduction in LPS/INFgamma-induced COX2 protein expression in mouse RAW264.7 cells incubated for 20 hrs by Western blotting; format: functional, cell-based
Procedure, shortened: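 LPS/IFNγ-stimulated RAW264.7 cells treated with compound for 20 h. iNOS, COX-2 and GAPDH detected by Western blot; representative of at least three independent experiments.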

A549 [10] = experiment: Down regulation of cyclin A2 expression in human A549 cells incubated for 24 hrs by Western blotting; format: functional, cell-based
NCI-H460 = experiment: Induction of c-Jun protein accumulation in human NCI-H460 cells incubated for 24 hrs by Western blotting; format: functional, cell-based
MCF7 [11] = experiment: Down regulation of cyclin A2 expression in human MCF7 cells incubated for 24 hrs by Western blotting; format: functional, cell-based
[12] = Cytotoxicity against mouse RAW264.7 cells; format: cell-based
Procedure, shortened: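 RAW264.7 cells stimulated with LPS/IFNγ and compound-treated in parallel with the NO assay; CC50 taken as concentration giving 50% inhibition of cell growth. Mean of at least three experiments, each in duplicate.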

RAW264.7 [13] = experiment: Antiinflammatory activity in mouse RAW264.7 cells assessed as inhibition of LPS-induced nitric oxide production incubated for 18 hrs by nitrate/nitrite assay; format: functional, cell-based; conditions: RAW264.7, 18 h
Procedure, shortened: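 RAW264.7 seeded 65000 cells/well, cultured 24 h, then medium replaced with complete medium containing IFNγ (20 ng/mL)/LPS (5 μg/mL) plus compound at various concentrations for 18 h; nitric oxide measured by Nitrate/Nitrite kit. EC50 as mean of at least three experiments, each in duplicate.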

[14] = Growth inhibition of human HONE1 cells; format: functional
Procedure, shortened: (§2)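 Cells seeded per well: NUGC-3 4500, HONE-1 6000, MCF-7 6500, NCI-H460 2500, HepG2 10000, A549 5000; A549 grown in RPMI 1640 with 2 g/L NaHCO₃, 2 mM L-glutamine and 10% FBS. GI₅₀ = concentration giving 50% growth inhibition, mean of at least three experiments each in duplicate. Paclitaxel served as positive control.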

NUGC-3 = experiment: Growth inhibition of human NUGC3 cells; format: functional; procedure, shortened: as §2
MCF7 [15] = experiment: Growth inhibition of human MCF7 cells; format: functional; procedure, shortened: as §2
HepG2 = experiment: Growth inhibition of human HepG2 cells; format: functional; procedure, shortened: as §2
Mus musculus = experiment: Toxicity in Nu-Foxn1'nu mouse assessed as effect on motor coordination at 10 mg/kg, po administered once daily on day 1 to 10, day 15 to 19 and day 22 to 26 measured during day 58 to 61 post dose by rotarod test; format: organism-based; set-up: dose 10 mg/kg, route oral; conditions: in vivo
Procedure, shortened: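 Male nude mice already used in the A549 xenograft study (oral dosing, vehicle 25% DMA + 75% PEG400). Groups: vehicle (n = 8), 5 mg/kg (n = 7), 10 mg/kg (n = 8), plus untreated nontumor mice (n = 5). Rota-rod training on day 58, testing on days 59–61, rod accelerating 2 to 30 rpm over 300 s. Read-out was latency to fall, 300 s cutoff.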

Rattus norvegicus [16] = experiment: Antiinflammatory activity against Sprague-Dawley rat assessed as reduction in carrageenan-induced hind paw edema at 5 mg/kg, ip; format: functional; set-up: scale not given: the % may be the effect or the level left; conditions: route intraperitoneal
Procedure, shortened: (§3)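 Female Sprague−Dawley rats (193−214 g, 8−9 weeks, n = 5) dosed ip 1 h before subplantar injection of 100 μL 1% carrageenan in saline into the left hind paw. Vehicle group received DMSO (100 μL); indomethacin served as positive control. Inhibition of 30% or more counted as significant.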

Rattus norvegicus [17] = experiment: Antiinflammatory activity against Sprague-Dawley rat assessed as reduction in carrageenan-induced hind paw edema at 3 mg/kg, ip; format: functional; set-up: scale not given: the % may be the effect or the level left; conditions: route intraperitoneal; procedure, shortened: as §3
A549 [18] = experiment: Antitumor activity against human A549 cells xenografted in Nu-Foxn1'nu mouse assessed as reduction in tumor volume at 10 mg/kg, po administered once daily on day 1 to 10, day 15 to 19 and day 22 to 26; format: functional; set-up: scale not given: the % may be the effect or the level left
Procedure, shortened: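 Four-week-old male nude mice received 10 million A549 cells sc in the right flank. At ~60 mm³ tumours, mice were randomised (n = 8) and dosed by oral gavage in 25% DMA + 75% PEG400. Volume = a×b²/2. T/C (%) computed from day 1 and day 60 volumes versus vehicle.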

`CCN1Cc2c(c3ccc(OC)cc3c3cc(OC)c(OC)cc23)C(O)C1` (stereo not drawn) gave a bioavailability [1] of 63.5%, an AUC(0-inf) [2] of 646 ng·h/mL and a Tmax [3] of 18 min. The Vd [4] was 2.7 L/kg, the half-life [5] was 48 min and the solubility [6] was “soluble”. The solubility [7] was 60.5 mM (≈ 22.2 mg/mL), the Activity (Murine hepatitis virus) was “Active” and the Activity [8] was “Active”. For the same molecule, the Activity (RAW264.7 [9]) was “Active”, the Activity (A549 [10]) was “Active” and the Activity (NCI-H460) was “Active”. For the same molecule, the Activity (MCF7 [11]) was “Active”, the CC50 [12] was 240 nM and the EC50 (RAW264.7 [13]) was 70 nM. For the same molecule, the GI50 [14] was 60 nM, the GI50 (NUGC-3) was 30 nM and the GI50 (MCF7 [15]) was 40 nM. The GI50 (HepG2) was 40 nM, the Activity (Mus musculus) was “Non-toxic” and the Activity (Rattus norvegicus [16]) was over 60%. The Activity (Rattus norvegicus [17]) was over 60% and the Activity (A549 [18]) was 61%.
